Measurements from different studies.
Protocols differ between the studies behind these lines.
Target: Tyrosine-protein kinase receptor UFO (AXL, Homo sapiens, UniProt P30530)
One construct used (P30530 26-894): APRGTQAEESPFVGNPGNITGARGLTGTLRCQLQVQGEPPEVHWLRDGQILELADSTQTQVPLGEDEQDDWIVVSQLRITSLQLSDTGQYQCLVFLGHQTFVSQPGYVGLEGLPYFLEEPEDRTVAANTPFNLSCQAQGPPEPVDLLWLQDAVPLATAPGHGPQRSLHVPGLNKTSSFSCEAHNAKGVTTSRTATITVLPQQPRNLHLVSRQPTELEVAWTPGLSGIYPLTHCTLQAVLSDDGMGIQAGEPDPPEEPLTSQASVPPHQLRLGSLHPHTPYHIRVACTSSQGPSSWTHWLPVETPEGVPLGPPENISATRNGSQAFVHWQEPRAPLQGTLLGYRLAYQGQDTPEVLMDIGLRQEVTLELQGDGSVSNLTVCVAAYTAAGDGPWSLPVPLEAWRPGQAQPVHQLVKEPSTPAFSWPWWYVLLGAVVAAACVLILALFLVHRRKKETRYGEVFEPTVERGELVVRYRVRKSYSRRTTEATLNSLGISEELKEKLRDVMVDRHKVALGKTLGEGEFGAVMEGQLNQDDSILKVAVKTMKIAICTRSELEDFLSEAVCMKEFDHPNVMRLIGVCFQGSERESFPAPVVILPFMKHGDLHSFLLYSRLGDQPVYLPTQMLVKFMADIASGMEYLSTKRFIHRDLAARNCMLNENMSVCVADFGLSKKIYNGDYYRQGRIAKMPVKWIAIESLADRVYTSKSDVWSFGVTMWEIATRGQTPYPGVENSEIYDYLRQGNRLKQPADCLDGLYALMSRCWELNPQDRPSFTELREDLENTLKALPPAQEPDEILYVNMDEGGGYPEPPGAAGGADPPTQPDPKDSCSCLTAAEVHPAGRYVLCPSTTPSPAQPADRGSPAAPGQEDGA

FC(F)(F)Oc1cccc(-c2cnc3ccc(-c4ccncc4)nn23)c1
remaining binding (cell-free assay; competition with immobilised ligand; 5 µM): 74%

O=C(NCC1CCOCC1)c1n[nH]cc1NC(=O)c1c(F)cccc1F
remaining binding (binding; competition with immobilised ligand; 1 µM): 91%

O=C(c1ccc(Nc2nccc(-c3cc4ccccc4s3)n2)cc1)N1CCC(N2CCCC2)CC1
remaining binding (binding; competition with immobilised ligand; 1 µM): 33%

CN([C@@H]1CCc2c(CC(=O)O)c3cc(S(C)(=O)=O)ccc3n2C1)S(=O)(=O)c1ccc(F)cc1
remaining binding (cell-free assay; competition with immobilised ligand; 1 µM): 100%

N[C@@H]1CCN(c2nccc(-c3cnn4ncccc34)n2)C1
remaining binding (binding; 1 µM): 100%

O=C(NCCCN1CCOCC1)c1ccc(Nc2ncc(Cl)c(-c3ccc(Cl)s3)n2)cc1
remaining binding (binding; competition with immobilised ligand; 1 µM): 76%

C[C@H](c1ccnc(Nc2nc3ccc(-c4cc(N(C)C)ncn4)cc3[nH]2)c1)N1CCN(C(=O)CC(F)(F)F)CC1
remaining binding (cell-free assay; competition with immobilised ligand; 0.1 µM): 100%

C[C@@H]1CN(c2ccc3ncc(-c4ccc5[nH]nc(C6CC6)c5c4)n3n2)C[C@H](C)O1
remaining binding (binding; competition with immobilised ligand; 50 nM): 95%

C=CC(=O)N1CCC(C(=O)NCC(=O)N2CCN(c3nc(-c4cnc(N)nc4C(F)F)nc(N4CCOCC4)n3)CC2)CC1
remaining binding (binding; competition with immobilised ligand; 1 µM): 97%

NS(=O)(=O)c1cc(NC(=O)C2(c3ccccc3Cl)CC2)ccc1Oc1cccc(Cl)c1
remaining binding (cell-free assay; competition with immobilised ligand; 1 µM): 89%

N#Cc1ccccc1CSc1nnc2c(n1)[nH]c1ccccc12
remaining binding (binding; competition with immobilised ligand; 10 µM): 65%

C[C@H](c1ccc(F)cc1)N(Cc1cccc(C(=O)O)c1)C(=O)c1cnc2ccccc2c1
remaining binding (cell-free assay; competition with immobilised ligand; 1 µM): 100%

c1cnn2ncc(-c3ccnc(N4CCC45COC5)n3)c2c1
remaining binding (binding; 1 µM): 74%

COc1cnc(Nc2cccc(S(N)(=O)=O)c2)nc1N1CCN(c2ccccc2)C(=O)C1
remaining binding (binding; competition with immobilised ligand; 1 µM): 94%

O=C(NCCCN1CCOCC1)c1ccc(Nc2nccc(-c3cc4ccccc4s3)n2)cc1
remaining binding (binding; competition with immobilised ligand; 1 µM): 38%

COc1ccnn2ncc(-c3ccnc(N(C)C)n3)c12
remaining binding (binding; 1 µM): 100%

C[C@@H](c1ccc(-n2cnc3c(N)ncnc32)cc1)N1CCc2nn(C)c(Cc3ccccc3)c2C1=O
remaining binding (binding; competition with immobilised ligand; 0.1 µM): 100%

CO[C@@H](C)c1c(Nc2ccc([C@@H](N(C)C(=O)C3CCS(=O)(=O)CC3)C(F)(F)F)cc2)cnc2cc(Cl)nn12
remaining binding (cell-free assay; competition with immobilised ligand; 1 µM): 77%

F[C@@H]1CCN(c2nccc(-c3cnn4ncccc34)n2)C1
remaining binding (binding; 1 µM): 87%

COc1cnc(Nc2cccc(S(N)(=O)=O)c2)nc1N1CCN(c2ccccc2)CC1
remaining binding (binding; competition with immobilised ligand; 1 µM): 68%

C[C@H]1CCN(c2nccc(-c3cnn4ncccc34)n2)C1
remaining binding (binding; 1 µM): 49%

CNC(=O)c1ccc(Nc2ncc(C(F)(F)F)c(NCc3nccnc3N(C)S(C)(=O)=O)n2)cc1
remaining binding (cell-free assay; competition with immobilised ligand; 0.1 µM): 51%

CN(C)c1nccc(-c2cnn3ncccc23)n1
remaining binding (binding; 1 µM): 100%

CCOC(=O)c1cc2cc(-c3cc(C(=O)NCc4ccc(C(=O)O)cc4)nn3C)ccc2[nH]1
remaining binding (cell-free assay; competition with immobilised ligand; 0.1 µM): 89%
